# Rows were chosen to be rich in hits. Some 2.3% of all compounds tested hit in one or more screens of this group.
# DDE Tn6 FP inh = inhibitors of Tn6 peptide binding to human fibrin DD(E) | inhibition, % at 8.3 µM | P02675 | 370,000 compounds, 0.21% hits | Fibrin DD(E) TRITC-Tn6 fluorescence polarization displacement;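 active = inhibition above a per-campaign cutoff: mean of compounds within control limits plus 3 SD, cut at about 15% in these data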;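 also: 0% = median of all compound wells on the plate and 100% = blocking peptide control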
# Target sequence (P02675 whole entry, looked up): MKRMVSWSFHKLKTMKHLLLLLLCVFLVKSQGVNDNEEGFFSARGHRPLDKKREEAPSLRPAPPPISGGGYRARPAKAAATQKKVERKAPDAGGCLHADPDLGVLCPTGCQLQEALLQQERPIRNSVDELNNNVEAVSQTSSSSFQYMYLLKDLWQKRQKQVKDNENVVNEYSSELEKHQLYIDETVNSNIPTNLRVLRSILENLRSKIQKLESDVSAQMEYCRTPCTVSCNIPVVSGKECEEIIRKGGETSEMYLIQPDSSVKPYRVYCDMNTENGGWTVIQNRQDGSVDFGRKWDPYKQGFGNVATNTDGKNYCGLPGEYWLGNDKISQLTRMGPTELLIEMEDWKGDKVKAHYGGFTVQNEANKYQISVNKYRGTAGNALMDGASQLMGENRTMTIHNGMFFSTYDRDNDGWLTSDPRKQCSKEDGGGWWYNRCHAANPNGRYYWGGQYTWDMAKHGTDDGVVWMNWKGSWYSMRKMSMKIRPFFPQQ
# ADAM17 inh = inhibitors of human ADAM17; 370,000 compounds, 0.83% hits; inhibition, % at 6.95 µM; P78536; AID 720648; recombinant ADAM17, EDANS/DABCYL FRET peptide cleavage;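 active = inhibition above the mean of compounds lying between control limits plus 3 SD, set per campaign, cut at about 8.5% in these data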;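 also: 0% = DMSO-only wells as the low control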
# PLCg1 inh = inhibitors of human phospholipase C gamma1 | 370,000 compounds, 0.84% hits | inhibition, % at 12.2 µM | purified PLC-gamma1, fluorogenic substrate, fluorescence | P19174; in the data active = inhibition above about 9.5%
# PLC-beta3 inh = blocks human PLC-beta3 enzyme activity. Q01970. Purified PLC-beta3, fluorogenic substrate, fluorescence. inhibition, % at 12.2 µM. 370,000 compounds, 0.18% hits. AID 720704; in the data active = inhibition above about 11%;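 also: 0% = median of compound wells on plate and 100% = full blocker control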
# Tn7 DDE FP = disrupts Tn7 cyclic peptide binding to fibrin D-Dimer-E complex; 370,000 compounds, 0.13% hits; P02675; inhibition, % at 8.3 µM; FP displacement of FITC-Tn7 peptide from fibrin DD(E); 0% = median of compound wells per plate;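 active = inhibition above the mean of compounds falling within the control limits plus 3 SD of them, cut at about 14% in these data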;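 also: 0% = plate median of compound wells and 100% = 10 µM Aha-Tn7 peptide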
#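 system = human fibrin DD(E) protein | quantity = DD(E) 2 µM final | medium = Tris/NaCl/CaCl2 buffer, pH 7.8 | also added = labelled Tn7 tracer, 0.1 µM | compound dosing = single point at 8.3 µM | timing = compound with protein 10 min, then 3 h after probe, room temperature | signal = FP measurement | benchmarks = Aha-Tn7 high control | repeats = one replicate per compound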
# ADAM10 inh = inhibits human ADAM10; recombinant ADAM10, EDANS/DABCYL FRET peptide cleavage, 3 h; inhibition, % at 7 µM; 370,000 compounds, 0.62% hits;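 active = inhibition above a per-campaign cutoff equal to the mean of compounds falling between control-based bounds plus 3 SD, cut at about 20% in these data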;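 also: 0% = DMSO wells while the 100% control is not disclosed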
# ADAM10 ctr = inhibits human ADAM10 in ADAM17 exosite counter-screen | recombinant ADAM10, EDANS/DABCYL FRET peptide cleavage, 3 h | inhibition, % at 6.95 µM | shares compounds with ADAM17 inh | 2,900 compounds, 47% hits;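 active = mean inhibition over the triplicate runs exceeds the activity threshold set in the earlier primary screen, cut at about 20% in these data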;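 also: 0% = DMSO wells and 100% = marimastat wells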
# ADAM17 confirm = human ADAM17 inhibition, confirmation | shares compounds with ADAM17 inh | recombinant ADAM17, EDANS/DABCYL QFRET peptide cleavage | inhibition, % at 6.95 µM | 2,900 compounds, 65% hits;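 active = mean inhibition across replicates above the hit cutoff set in the primary screen, cut at about 8.5% in these data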;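 also: 0% = DMSO wells and 100% = marimastat wells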
# Numbers without * were called inactive; i = inactive; · = no result shown.
SMILES,DDE Tn6 FP inh,ADAM17 inh,PLCg1 inh,PLC-beta3 inh,Tn7 DDE FP,ADAM10 inh,ADAM10 ctr,ADAM17 confirm
COc1ccccc1-c1ccc([C@@H]2C[C@H]3[C@H](CON3C)CN2CC2CCCCC2)cc1,8,7,5,6,5,2,·,·
CC(C)(C)c1ccc(OCCCC(=O)Nc2cccc(S(=O)(=O)N3CCOCC3)c2)cc1,-2,5,2,-11,6,11,·,·
O=C1OCCN1C(=O)[C@H]1[C@H](c2ccc([N+](=O)[O-])cc2)C(c2ccccc2)=NN1c1ccc(Br)cc1,5,11*,-6,-11,4,17,15,12*
Cc1ccc(NC(=O)O/N=C/c2ccc(Br)cc2)cc1,-3,-1,-2,-4,-10,0,·,·
COc1cc(CN2C[C@@H](CO)O[C@@H](n3cnc4c(N5CCN(c6ccccc6)CC5)ncnc43)C2)cc(OC)c1OC,1,9.1*,5,0,-7,5,0,3
COC(=O)[C@]1(CNS(=O)(=O)C2CC2)CC(=O)N(C)[C@@H]1c1ccccc1,7,-2,1,2,0,1,·,·
O=C(O)c1ccccc1Nc1cc(Cl)c2nonc2c1[N+](=O)[O-],6,-4,-1,-1,6,-7,·,·
COC(=O)[C@]12C[C@H](CC(=O)NCC3CCCCC3)C(=O)N(CCc3ccc(OC)c(OC)c3)C1=C[C@H](C(C)(C)C)O[C@@H]2C,0,9.7*,1,5,-3,7,19,11*
CCC(C(=O)OCC(=O)Nc1cc(C)ccc1OC)c1ccccc1 (centres undefined),4,3,4,5,5,10,·,·
O=C1OCCN1C(=O)[C@H]1[C@H](c2ccc(Cl)cc2)C(c2ccccc2)=NN1c1ccc(Br)cc1,0,-243,i,i,1,i,·,·
CC(C)(C)CCN1C[C@@H]2C(CNC(=O)c3cc(Cl)cc(Cl)c3)[C@@H]2C1 (some centres undefined),-2,-4,1,4,3,-1,·,·
O=C(/C=C/c1cccs1)Nc1ccc(N2CCOCC2)c(S(=O)(=O)Nc2ccccc2Cl)c1,-5,11*,-39,-45,-3,20,2,6
COc1cccc(C(=O)COc2cccc(NC(=O)c3ccco3)c2)c1,-2,9.2*,2,-5,4,6,7,7
O=C(C[C@@H]1C/C=C\C[C@H](NC(=O)OCC2c3ccccc3-c3ccccc32)C(=O)O[C@H](c2ccccc2)CNC1=O)NCCO,-1,0,-3,-6,-4,-1,·,·
CCOc1ccc(N(CC(=O)NN=C2CCN(C)CC2)S(C)(=O)=O)cc1,-9,8.7*,3,0,-12,12,-3,-1
O=C(CSc1nnc(-c2ccncc2)n1-c1ccccc1)Nc1cccc2ccccc12,-1,2,1,4,-6,2,·,·
CN1CCN(c2ccc3c(c2)Oc2ccccc2CN(Cc2cn(Cc4ccc(F)cc4)nn2)S3(=O)=O)CC1,1,0,0,-4,-9,0,·,·
Cc1ccccc1OCc1nc(-c2ccc(NC(=O)c3cccs3)cc2)no1,3,12*,-4,-1,4,5,-63,-12
COC(=O)C1=C(C)N(Cc2cccc(C(F)(F)F)c2)C(=NCc2ccc(C(F)(F)F)cc2)NC1c1ccc(F)cc1 (centres undefined),-1,9.5*,5,2,6,4,22*,12*
CC(C)c1ccc(NC2CCCN(C(=O)CCc3cn[nH]c3)C2)cc1 (centres undefined),7,-7,-3,-6,8,-9,·,·
CCOC(=O)C1=CN(Cc2cccc(F)c2)S(=O)(=O)NC1c1ccc2ccccc2c1 (centres undefined),-1,9.8*,2,2,-2,20,15,11*
